Experimental data as given in ChEMBL document CHEMBL3632593, “3-Nitrotriazole-based piperazides as potent antitrypanosomal agents” (Eur J Med Chem, 2015).

How the values were obtained:
[1] = system: Trypanosoma brucei brucei; assay: Antimicrobial activity against bloodstream forms of Trypanosoma brucei brucei overexpressing type I nitroreductase assessed as reduction in cell viability after 3 days by alamar blue assay in absence of tetracycline; type: functional, organism-based; details: 72 h
[2] = Selectivity index, ratio of IC50 for rat L6 cells to IC50 for bloodstream trypomastigote forms of Trypanosoma brucei rhodesiense STIB 900
[3] = system: Trypanosoma brucei brucei; assay: Antimicrobial activity against bloodstream forms of Trypanosoma brucei brucei assessed as reduction in cell viability after 3 days by alamar blue assay; type: functional, organism-based; details: 72 h
[4] = system: Trypanosoma cruzi; assay: Antichagasic activity against amastigote forms of Trypanosoma cruzi Tulahuen C4 assessed as inhibition of growth; type: functional, organism-based
In short: (§1)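 Parasite growth assay run in 96-well format per an earlier protocol. Dose–response curves were constructed, and the 50% growth-inhibitory concentration was calculated by linear regression from the sigmoidal dose–inhibition curves.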

[5] = system: Trypanosoma brucei brucei; assay: Activity of histidine tagged recombinant Trypanosoma brucei brucei type 1 nitroreductase assessed as NADH oxidation at 100 uM by spectrophotometry method
In short: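 Purified recombinant his-tagged T. b. brucei type I nitroreductase. Each nitrotriazole substrate at 100 µM with NADH at 100 µM. NADH oxidation followed spectrophotometrically at 340 nm. Specific activity expressed as nmol NADH oxidized per min per mg enzyme.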

[6] = Selectivity index, ratio of IC50 for rat L6 cells to IC50 for amastigote forms of Trypanosoma cruzi Tulahuen C4
[7] = Selectivity index, ratio of IC50 for rat L6 cells to IC50 for amastigote forms of Leishmania donovani MHOM/ET/67/L82
[8] = system: L6; assay: Cytotoxicity against rat L6 cells assessed as cell viability; type: cell-based
[9] = system: Mus musculus; assay: Toxicity in Balb/c mouse infected with firefly luciferase expressing trypamastigote forms of transgenic Trypanosoma cruzi Y at 15 mg/kg/day, ip dosed for 10 days; type: organism-based; details: in vivo, 240 h
[10] = system: Trypanosoma brucei rhodesiense; assay: Antitrypanosomal activity against bloodstream trypomastigote forms of Trypanosoma brucei rhodesiense STIB 900 assessed as inhibition of growth; type: functional, organism-based; in short: as §1
[11] = system: Trypanosoma cruzi; assay: Antichagasic activity against firefly luciferase expressing trypamastigote forms of transgenic Trypanosoma cruzi Y infected in Balb/c mouse assessed as reduction in parasite level at 15 mg/kg/day, ip dosed for 10 days by luciferase reporter gene assay; type: functional; details: 240 h
In short: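 Balb/c mice were infected with luciferase-expressing T. cruzi Y trypomastigotes and imaged at baseline after i.p. D-luciferin 150 mg/kg in PBS. Ratio = post-treatment / pre-treatment luciferase signal per animal; group mean ± SD.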

[12] = system: Leishmania donovani; assay: Antileishmanial activity against axenic amastigote forms of Leishmania donovani MHOM/ET/67/L82 assessed as inhibition of growth; type: functional, organism-based; in short: as §1
[13] = system: Trypanosoma cruzi; assay: Activity of histidine tagged recombinant Trypanosoma cruzi type 1 nitroreductase assessed as NADH oxidation at 100 uM by spectrophotometry method
In short: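 Purified recombinant T. cruzi type I nitroreductase, prepared and assayed per earlier work. Specific activity expressed as NADH oxidized per min per mg protein.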

[14] = system: Trypanosoma brucei brucei; assay: Ratio of IC50 for bloodstream forms of Trypanosoma brucei brucei overexpressing type I nitroreductase in absence of tetracycline to IC50 for bloodstream forms of Trypanosoma brucei brucei overexpressing type I nitroreductase in presence of tetracycline; type: functional
[15] = system: Trypanosoma brucei brucei; assay: Antimicrobial activity against bloodstream forms of Trypanosoma brucei brucei overexpressing type I nitroreductase assessed as reduction in cell viability after 3 days by alamar blue assay in presence of tetracycline; type: functional, organism-based; details: 72 h
[16] = Half life in human liver S9 microsomes in absence of NADPH by LC-MS/MS method
[17] = Half life in human liver S9 microsomes in presence of NADPH by LC-MS/MS method
[18] = Efflux ratio of permeability from basolateral to apical side over apical to basolateral side in human Caco2 cells after 2 hrs by LC-MS/MS method; details: Caco-2
[19] = target: T1, Cytochrome P450 2C8 (Homo sapiens, UniProt P10632); assay: Inhibition of CYP2C8 in human Liver microsomes after 5 mins by LC-MS/MS method
T1 sequence (P10632 whole entry): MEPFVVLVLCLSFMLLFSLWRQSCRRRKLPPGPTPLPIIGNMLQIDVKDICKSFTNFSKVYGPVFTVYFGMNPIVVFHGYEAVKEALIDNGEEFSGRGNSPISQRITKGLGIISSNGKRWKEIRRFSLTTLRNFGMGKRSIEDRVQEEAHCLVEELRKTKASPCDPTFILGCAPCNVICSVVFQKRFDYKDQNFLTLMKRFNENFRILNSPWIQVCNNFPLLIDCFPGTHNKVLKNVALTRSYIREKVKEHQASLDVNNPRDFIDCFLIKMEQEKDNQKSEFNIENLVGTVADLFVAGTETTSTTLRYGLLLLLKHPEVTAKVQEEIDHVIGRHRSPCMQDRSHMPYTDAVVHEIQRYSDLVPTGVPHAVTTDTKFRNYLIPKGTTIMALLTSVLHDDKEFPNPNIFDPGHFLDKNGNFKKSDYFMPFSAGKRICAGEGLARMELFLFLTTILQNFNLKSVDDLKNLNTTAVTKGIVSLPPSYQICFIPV

[20] = target: Cytochrome P450 2C9 (Homo sapiens, UniProt P11712); assay: Inhibition of CYP2C9 in human Liver microsomes after 5 mins by LC-MS/MS method
Cytochrome P450 2C9, sequence (P11712 whole entry): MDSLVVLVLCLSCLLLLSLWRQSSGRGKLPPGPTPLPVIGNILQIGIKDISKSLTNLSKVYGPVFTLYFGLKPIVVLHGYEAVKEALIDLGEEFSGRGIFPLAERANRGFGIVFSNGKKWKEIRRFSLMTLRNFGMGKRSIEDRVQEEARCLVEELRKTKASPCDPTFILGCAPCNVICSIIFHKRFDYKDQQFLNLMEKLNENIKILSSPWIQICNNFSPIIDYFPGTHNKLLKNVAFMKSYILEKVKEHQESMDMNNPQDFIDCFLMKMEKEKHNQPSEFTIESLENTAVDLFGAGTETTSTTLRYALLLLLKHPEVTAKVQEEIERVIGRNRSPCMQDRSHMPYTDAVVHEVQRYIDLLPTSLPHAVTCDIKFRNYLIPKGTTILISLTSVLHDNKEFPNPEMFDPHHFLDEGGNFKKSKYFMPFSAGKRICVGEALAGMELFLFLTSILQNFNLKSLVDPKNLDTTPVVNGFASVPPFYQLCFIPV

[21] = target: Cytochrome P450 2D6 (Homo sapiens, UniProt P10635); assay: Inhibition of CYP2D6 in human Liver microsomes after 5 mins by LC-MS/MS method
Cytochrome P450 2D6, sequence (P10635 whole entry): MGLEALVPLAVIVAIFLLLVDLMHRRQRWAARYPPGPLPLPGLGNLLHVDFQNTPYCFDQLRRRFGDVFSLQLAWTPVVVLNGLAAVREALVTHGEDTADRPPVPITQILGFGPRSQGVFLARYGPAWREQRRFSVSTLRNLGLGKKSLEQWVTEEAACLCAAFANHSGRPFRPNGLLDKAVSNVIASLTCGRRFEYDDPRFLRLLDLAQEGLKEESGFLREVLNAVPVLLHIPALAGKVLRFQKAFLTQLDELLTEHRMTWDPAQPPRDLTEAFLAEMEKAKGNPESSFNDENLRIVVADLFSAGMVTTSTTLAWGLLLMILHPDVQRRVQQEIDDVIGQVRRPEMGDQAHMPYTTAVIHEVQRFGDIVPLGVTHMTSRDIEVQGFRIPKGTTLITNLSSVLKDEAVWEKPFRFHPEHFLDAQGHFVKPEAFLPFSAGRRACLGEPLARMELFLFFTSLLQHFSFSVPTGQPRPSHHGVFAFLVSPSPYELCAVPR

[22] = target: Cytochrome P450 2C19 (Homo sapiens, UniProt P33261); assay: Inhibition of CYP2C19 in human Liver microsomes after 35 mins by LC-MS/MS method
Cytochrome P450 2C19, sequence (P33261 whole entry): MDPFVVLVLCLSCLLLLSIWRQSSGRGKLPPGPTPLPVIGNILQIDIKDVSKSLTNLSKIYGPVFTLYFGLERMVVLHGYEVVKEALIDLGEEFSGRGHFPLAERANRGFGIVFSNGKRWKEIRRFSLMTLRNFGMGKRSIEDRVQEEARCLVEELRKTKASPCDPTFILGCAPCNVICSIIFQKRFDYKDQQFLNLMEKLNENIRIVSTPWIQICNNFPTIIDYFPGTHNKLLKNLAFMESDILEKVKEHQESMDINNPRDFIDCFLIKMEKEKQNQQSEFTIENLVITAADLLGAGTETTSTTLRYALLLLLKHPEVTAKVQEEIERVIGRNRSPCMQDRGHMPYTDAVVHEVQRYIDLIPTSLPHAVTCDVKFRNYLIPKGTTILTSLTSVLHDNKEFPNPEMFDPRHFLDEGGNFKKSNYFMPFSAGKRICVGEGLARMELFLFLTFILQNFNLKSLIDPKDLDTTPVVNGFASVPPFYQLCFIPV

[23] = target: Cytochrome P450 3A4 (Homo sapiens, UniProt P08684); assay: Inhibition of CYP3A4 in human Liver microsomes after 5 mins by LC-MS/MS method
Cytochrome P450 3A4, sequence (P08684 whole entry): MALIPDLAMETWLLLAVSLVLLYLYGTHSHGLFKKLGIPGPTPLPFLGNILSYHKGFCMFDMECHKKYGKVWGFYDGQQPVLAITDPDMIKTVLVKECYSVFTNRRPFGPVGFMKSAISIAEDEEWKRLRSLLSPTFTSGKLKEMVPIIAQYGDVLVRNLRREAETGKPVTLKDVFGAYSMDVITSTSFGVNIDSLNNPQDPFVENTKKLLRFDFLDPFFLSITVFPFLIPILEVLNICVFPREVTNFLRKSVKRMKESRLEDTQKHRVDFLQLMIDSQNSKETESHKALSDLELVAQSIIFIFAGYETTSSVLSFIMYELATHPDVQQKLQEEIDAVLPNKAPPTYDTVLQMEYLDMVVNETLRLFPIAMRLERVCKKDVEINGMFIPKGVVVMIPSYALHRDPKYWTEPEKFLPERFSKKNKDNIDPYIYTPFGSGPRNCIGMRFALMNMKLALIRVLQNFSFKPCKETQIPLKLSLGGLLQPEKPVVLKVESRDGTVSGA

| IC50 [4] | IC50 [10] | SMILES | selectivity ratio ([2]; L6 cells) | IC50 [3] | Activity [5] | selectivity ratio ([6]; L6 cells) | selectivity ratio ([7]; L6 cells) | IC50 [8] | IC50 [12] | Activity [13] | further results |
| --- | --- | --- | --- | --- | --- | --- | --- | --- | --- | --- | --- |
| 4.64 µM | 19.3 µM | O=C(Cn1cnc([N+](=O)[O-])n1)N1CCN(c2ccccn2)CC1 | 8.98 |  |  | 37.3 | 9.35 | 173 µM | 18.5 µM |  |  |
| 148 µM | 85.2 µM | O=C(Cn1cnc([N+](=O)[O-])n1)N1CCN(C(=O)C2CC2)CC1 | 1.83 |  |  | 1.05 | 5.12 | 156 µM | 30.6 µM |  |  |
| 2.71 µM | 24.6 µM | O=C(CN1CCN(c2ccc(C(F)(F)F)cc2)CC1)N1CCN(c2ccc(C(F)(F)F)cc2)CC1 | 1.2 |  |  | 12 | 6 | 31.7 µM | 5.03 µM |  |  |
| 1.81 µM | 26 µM | O=C(CN1CCN(c2ccc(Cl)c(Cl)c2)CC1)N1CCN(c2ccc(Cl)c(Cl)c2)CC1 | < 1 |  |  | 11 | 3 | 20.2 µM | 6.27 µM |  |  |
| 29.8 µM | 26.3 µM | Cc1ccc(N2CCN(CC(=O)N3CCN(c4ccc(C)cc4)CC3)CC2)cc1 | 8.1 |  |  | 7 | 9 | 213 µM | 24.2 µM |  |  |
|  |  | O=C(Cn1ccnc1[N+](=O)[O-])NCc1ccccc1 [BENZNIDAZOLE] |  |  | 1540 nmol/min/mg |  |  |  |  | 680 nmol/min/mg | inhibition in vivo at 15 mg/kg/day [11]: 99% |
| 1.12 µM | 74.3 µM | O=C(Cn1cnc([N+](=O)[O-])n1)N1CCN(c2ccc(Cl)cc2)CC1 | > 4 | > 30 µM | 2180 nmol/min/mg | > 254 | > 30 | > 285 µM | 9.39 µM | 761 nmol/min/mg |  |
| 1.33 µM | 9.91 µM | Cc1ccc(N2CCN(C(=O)Cn3cnc([N+](=O)[O-])n3)CC2)cc1 | 15 | > 30 µM | 2190 nmol/min/mg | 112 | 14 | 148 µM | 10.8 µM | 787 nmol/min/mg |  |
| 25.7 µM | 12.8 µM | N#Cc1ccccc1N1CCN(CC(=O)N2CCN(c3ccccc3C#N)CC2)CC1 | 9.9 |  |  | 5 | 4 | 127 µM | 24.3 µM |  |  |
| 142 µM | 157 µM | O=C(Cn1ccnc1[N+](=O)[O-])N1CCN(c2ncccn2)CC1 | 1.79 |  |  | 1.97 | 2.11 | 280 µM | 133 µM |  |  |
| 2.85 µM | 11.3 µM | N#Cc1ccccc1N1CCN(C(=O)Cn2cnc([N+](=O)[O-])n2)CC1 | 19 |  |  | 75 | 15 | 213 µM | 14.6 µM |  |  |
| 6.06 µM | 12.6 µM | O=C(CN1CCN(c2ccc(Cl)cc2)CC1)N1CCN(c2ccc(Cl)cc2)CC1 | 9 |  |  | 19 | 6 | 116 µM | 18 µM |  |  |
| 2.42 µM | 16.4 µM | COc1ccc(N2CCN(C(=O)Cn3cnc([N+](=O)[O-])n3)CC2)cc1 | 8.1 |  |  | 54.7 | 7.18 | 133 µM | 18.5 µM |  |  |
| 10 µM | 33.4 µM | O=C(Cn1cnc([N+](=O)[O-])n1)N1CCN(c2ncccn2)CC1 | 4.5 | > 30 µM | 2060 nmol/min/mg | 15 | 6.52 | 150 µM | 22.9 µM | 743 nmol/min/mg |  |

| SMILES | IC50 [4] | IC50 [10] | selectivity ratio ([2]; L6 cells) | IC50 [3] | Activity [5] | selectivity ratio ([6]; L6 cells) | selectivity ratio ([7]; L6 cells) | IC50 [8] | IC50 [12] | Activity [13] | further results |
| --- | --- | --- | --- | --- | --- | --- | --- | --- | --- | --- | --- |
| O=C(Cn1cnc([N+](=O)[O-])n1)N1CCN(c2ccc(Cl)c(Cl)c2)CC1 | 0.169 µM | 4.48 µM | 24 | 4.73 µM | 2320 nmol/min/mg | 641 | 89 | 108 µM | 1.22 µM | 753 nmol/min/mg | IC50 [1]: 7.97 µM; Activity [9]: Non-toxic; inhibition in vivo at 15 mg/kg/day [11]: 77%; Ratio IC50 [14]: 12.3; IC50 [15]: 0.65 µM |
| O=C(Cn1cnc([N+](=O)[O-])n1)N1CCN(C(c2ccccc2)c2ccc(Cl)cc2)CC1 (centres undefined) | 0.073 µM | 3.41 µM | 6.43 | 2.75 µM | 3910 nmol/min/mg | 302 | 14.6 | 21.9 µM | 1.45 µM | 672 nmol/min/mg | IC50 [1]: 3.86 µM; Ratio IC50 [14]: 3.7; IC50 [15]: 1.04 µM |
| O=C(Cn1cnc([N+](=O)[O-])n1)N1CCN(c2ccc(C(F)(F)F)cc2)CC1 | 0.596 µM | 4.22 µM | 48 | 17.5 µM | 2190 nmol/min/mg | 340 | 108 | 202 µM | 1.88 µM | 707 nmol/min/mg | IC50 [1]: 13.6 µM; Ratio IC50 [14]: 16; IC50 [15]: 0.85 µM |
| O=C(Cn1cnc([N+](=O)[O-])n1)N1CCN(Cc2ccc(C(F)(F)F)cc2)CC1 | 0.862 µM | 1.39 µM |  | 26 µM | 3800 nmol/min/mg |  |  | 111 µM | 9.7 µM | 701 nmol/min/mg | IC50 [1]: > 30 µM; half-life [16]: > 3 h; half-life [17]: > 3 h; IC50 [15]: 1.78 µM |
| O=C(Cn1cnc([N+](=O)[O-])n1)N1CCN(Cc2ccc(Cl)c(Cl)c2)CC1 | 0.298 µM | 0.231 µM |  | 3.59 µM | 3730 nmol/min/mg |  |  | 59.9 µM | 8.13 µM | 745 nmol/min/mg | IC50 [1]: 4.13 µM; selectivity ratio ([2]; l6): 260; efflux ratio at 2 h [18]: 0.91; selectivity ratio ([6]; l6): 201; selectivity ratio ([7]; l6): 7.36; IC50 [19]: > 20 µM; IC50 [20]: > 20 µM; IC50 [21]: > 20 µM; IC50 [22]: > 20 µM; IC50 [23]: > 20 µM; Ratio IC50 [14]: 7.2; IC50 [15]: 0.58 µM |
